# ChEMBL document CHEMBL4052614, “Novel 3',5'-diprenylated chalcones inhibited the proliferation of cancer cells in vitro by inducing cell apoptosis and arresting cell cycle phase” (Eur J Med Chem, 2017)
# The source made the active and inactive calls. The calls are words filed in the database; no cut-off is given here.
# Test system: PC-3
# Assay: Growth inhibition of human PC3 cells at 5 umol/L after 48 hrs by MTT assay relative to control
# Assay type: functional
# Details: PC-3, 48 h, read-out: GI
# Outline: (§1)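 Cells kept in DMEM/10% FBS at 37 °C, 5% CO2, seeded at 4×10^3–8×10^3 cells/well, 24 h attachment, then 48 h with compound at 5 µmol/L. MTT (5 mg/mL solution) added for 4 h at 37 °C, formazan taken up in DMSO, A490 read. Percent inhibition as mean ± SD of three independent experiments. Doxorubicin as positive control.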
row,SMILES,inhibition of growth at 5 µM [%]
1,COc1cc(/C=C/C(=O)c2cc(CC=C(C)C)c(OC)c(CC=C(C)C)c2O)ccc1O,26
2,COc1ccc(/C=C/C(=O)c2cc(CC=C(C)C)c(OC)c(CC=C(C)C)c2O)cc1,24.6
3,COc1c(CC=C(C)C)cc(C(=O)/C=C/c2cccn2C)c(O)c1CC=C(C)C,11.7
4,COc1cc(/C=C/C(=O)c2cc(CC=C(C)C)c(OC)c(CC=C(C)C)c2O)ccc1OC(=O)c1ccc(N(C)C)cc1,36.5
5,CCOc1cc(/C=C/C(=O)c2cc(CC=C(C)C)c(OC)c(CC=C(C)C)c2O)ccc1OC(=O)c1cccs1,21.4
6,CCOc1cc(/C=C/C(=O)c2cc(CC=C(C)C)c(OC)c(CC=C(C)C)c2O)ccc1OC(=O)/C=C/c1ccncc1,13.5
7,COc1c(CC=C(C)C)cc(C(=O)/C=C/c2ccc(N(C)C)cc2)c(O)c1CC=C(C)C,11.6
8,CCOc1cc(/C=C/C(=O)c2cc(CC=C(C)C)c(OC)c(CC=C(C)C)c2O)ccc1OC(=O)c1ccco1,12.7
9,COCOc1ccc(/C=C/C(=O)c2cc(CC=C(C)C)c(OC)c(CC=C(C)C)c2O)cc1OC,17.3
10,C=CCOc1ccc(/C=C/C(=O)c2cc(CC=C(C)C)c(OC)c(CC=C(C)C)c2O)cc1OCC,13.4
11,COc1cc(/C=C/C(=O)c2cc(CC=C(C)C)c(OC)c(CC=C(C)C)c2O)cc(OC)c1OC,15
12,CCOc1cc(/C=C/C(=O)c2cc(CC=C(C)C)c(OC)c(CC=C(C)C)c2O)ccc1OCOC,13.1

# Test system: MDA-MB-231
# Assay: Growth inhibition of human MDA-MB-231 cells at 5 umol/L after 48 hrs by MTT assay relative to control
# Assay type: functional
# Details: not given
# Outline: as §1
row,SMILES,growth inhibition (GI)
1,CCOc1cc(/C=C/C(=O)c2cc(CC=C(C)C)c(OC)c(CC=C(C)C)c2O)ccc1OC(=O)/C=C/c1ccncc1,inactive
2,CCOc1cc(/C=C/C(=O)c2cc(CC=C(C)C)c(OC)c(CC=C(C)C)c2O)ccc1OC(=O)c1ccco1,inactive

# Same assay, conditions: MDA-MB-231, 48 h, read-out: GI
row,SMILES,inhibition of growth at 5 µM [%]
1,COc1cc(/C=C/C(=O)c2cc(CC=C(C)C)c(OC)c(CC=C(C)C)c2O)ccc1O,19.3
2,COc1ccc(/C=C/C(=O)c2cc(CC=C(C)C)c(OC)c(CC=C(C)C)c2O)cc1,14.5
3,COc1c(CC=C(C)C)cc(C(=O)/C=C/c2cccn2C)c(O)c1CC=C(C)C,33.8
4,COc1cc(/C=C/C(=O)c2cc(CC=C(C)C)c(OC)c(CC=C(C)C)c2O)ccc1OC(=O)c1ccc(N(C)C)cc1,38.5
5,CCOc1cc(/C=C/C(=O)c2cc(CC=C(C)C)c(OC)c(CC=C(C)C)c2O)ccc1OC(=O)c1cccs1,7.4
6,COc1c(CC=C(C)C)cc(C(=O)/C=C/c2ccc(N(C)C)cc2)c(O)c1CC=C(C)C,21.5
7,COCOc1ccc(/C=C/C(=O)c2cc(CC=C(C)C)c(OC)c(CC=C(C)C)c2O)cc1OC,14
8,C=CCOc1ccc(/C=C/C(=O)c2cc(CC=C(C)C)c(OC)c(CC=C(C)C)c2O)cc1OCC,27.7
9,COc1cc(/C=C/C(=O)c2cc(CC=C(C)C)c(OC)c(CC=C(C)C)c2O)cc(OC)c1OC,26.2
10,CCOc1cc(/C=C/C(=O)c2cc(CC=C(C)C)c(OC)c(CC=C(C)C)c2O)ccc1OCOC,29.9

# Test system: K562
# Assay: Growth inhibition of human K562 cells at 5 umol/L after 48 hrs by MTT assay relative to control
# Assay type: functional
# Details: not given
# Outline: as §1
row,SMILES,growth inhibition (GI)
1,COc1cc(/C=C/C(=O)c2cc(CC=C(C)C)c(OC)c(CC=C(C)C)c2O)ccc1O,inactive
2,CCOc1cc(/C=C/C(=O)c2cc(CC=C(C)C)c(OC)c(CC=C(C)C)c2O)ccc1OC(=O)c1cccs1,inactive
3,CCOc1cc(/C=C/C(=O)c2cc(CC=C(C)C)c(OC)c(CC=C(C)C)c2O)ccc1OC(=O)/C=C/c1ccncc1,inactive
4,COc1c(CC=C(C)C)cc(C(=O)/C=C/c2ccc(N(C)C)cc2)c(O)c1CC=C(C)C,inactive
5,CCOc1cc(/C=C/C(=O)c2cc(CC=C(C)C)c(OC)c(CC=C(C)C)c2O)ccc1OC(=O)c1ccco1,inactive
6,C=CCOc1ccc(/C=C/C(=O)c2cc(CC=C(C)C)c(OC)c(CC=C(C)C)c2O)cc1OCC,inactive
7,COc1cc(/C=C/C(=O)c2cc(CC=C(C)C)c(OC)c(CC=C(C)C)c2O)cc(OC)c1OC,inactive
8,CCOc1cc(/C=C/C(=O)c2cc(CC=C(C)C)c(OC)c(CC=C(C)C)c2O)ccc1OCOC,inactive

# Same assay, conditions: K562, 48 h, read-out: GI
row,SMILES,inhibition of growth at 5 µM [%]
1,COc1ccc(/C=C/C(=O)c2cc(CC=C(C)C)c(OC)c(CC=C(C)C)c2O)cc1,32
2,COc1c(CC=C(C)C)cc(C(=O)/C=C/c2cccn2C)c(O)c1CC=C(C)C,9.9
3,COc1cc(/C=C/C(=O)c2cc(CC=C(C)C)c(OC)c(CC=C(C)C)c2O)ccc1OC(=O)c1ccc(N(C)C)cc1,8.1
4,COCOc1ccc(/C=C/C(=O)c2cc(CC=C(C)C)c(OC)c(CC=C(C)C)c2O)cc1OC,3.9

# Test system: HEL
# Assay: Growth inhibition of HEL cells at 5 umol/L after 48 hrs by MTT assay relative to control
# Assay type: functional
# Details: Homo sapiens
# Outline: as §1
row,SMILES,growth inhibition (GI)
1,COc1c(CC=C(C)C)cc(C(=O)/C=C/c2cccn2C)c(O)c1CC=C(C)C,inactive
2,COc1cc(/C=C/C(=O)c2cc(CC=C(C)C)c(OC)c(CC=C(C)C)c2O)ccc1OC(=O)c1ccc(N(C)C)cc1,inactive
3,CCOc1cc(/C=C/C(=O)c2cc(CC=C(C)C)c(OC)c(CC=C(C)C)c2O)ccc1OC(=O)/C=C/c1ccncc1,inactive
4,COc1c(CC=C(C)C)cc(C(=O)/C=C/c2ccc(N(C)C)cc2)c(O)c1CC=C(C)C,inactive
5,CCOc1cc(/C=C/C(=O)c2cc(CC=C(C)C)c(OC)c(CC=C(C)C)c2O)ccc1OC(=O)c1ccco1,inactive
6,COCOc1ccc(/C=C/C(=O)c2cc(CC=C(C)C)c(OC)c(CC=C(C)C)c2O)cc1OC,inactive
7,C=CCOc1ccc(/C=C/C(=O)c2cc(CC=C(C)C)c(OC)c(CC=C(C)C)c2O)cc1OCC,inactive

# Same assay, conditions: Homo sapiens, read-out: GI
row,SMILES,inhibition of growth at 5 µM [%]
1,COc1cc(/C=C/C(=O)c2cc(CC=C(C)C)c(OC)c(CC=C(C)C)c2O)ccc1O,22.2
2,COc1ccc(/C=C/C(=O)c2cc(CC=C(C)C)c(OC)c(CC=C(C)C)c2O)cc1,29.5
3,CCOc1cc(/C=C/C(=O)c2cc(CC=C(C)C)c(OC)c(CC=C(C)C)c2O)ccc1OC(=O)c1cccs1,4
4,COc1cc(/C=C/C(=O)c2cc(CC=C(C)C)c(OC)c(CC=C(C)C)c2O)cc(OC)c1OC,23.6
5,CCOc1cc(/C=C/C(=O)c2cc(CC=C(C)C)c(OC)c(CC=C(C)C)c2O)ccc1OCOC,6.3
